Where a SMILES comes first, the peptide text is derived from it. The star is where a group is joined. Desaminotyrosyl = O=C(CCc1ccc(O)cc1)*
Key:
[1] = Retardation factor of the compound using 1-BuOH-AcOH-H2O at ratio of 4:1:5 as solvent system by thin layer chromatography; format: physicochemical
Procedure, shortened: (§1)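 Thin-layer chromatography spots were detected with Sakaguchi, Pauly, chlorine-tolidine and ninhydrin reagents.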

[2] = Retardation factor of the compound using 1-BuOH-pyridine-AcOH-H2O at ratio of 30:20:6:24 as solvent system by thin layer chromatography; format: physicochemical; procedure, shortened: as §1
Canis familiaris = assay: Induction of pancreatic juice secretion in iv dosed anesthetized dog relative to natural porcine secretin; format: functional, Canis lupus familiaris
Procedure, shortened: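 Anesthetized dogs received the synthetic peptides by intravenous injection. The volume of pancreatic juice secreted was compared with that produced by pure natural porcine secretin. Responses were evaluated in four-point assays.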

Rf [1]	Rf [2]	Compound	Activity (Canis familiaris) [%]
0.19	0.58	H-HSDGTFTSELSRLRDSARLQRLLQGLV-NH2 [listing 1 of 2 here]	
		H-HSDGTFTSELSRLRDSARLQRLLQGLV-NH2 [listing 2 of 2 here]	107.5
0.18	0.56	H-HSDGTYTSELSRLRDSARLQRLLQGLV-NH2	1.3
0.18	0.52	H-YHSDGTFTSELSRLRDSARLQRLLQGLV-NH2	25.6
0.2	0.56	H-YSDGTFTSELSRLRDSARLQRLLQGLV-NH2	4.3
0.2	0.58	CC(C)C[C@H](NC(=O)CNC(=O)[C@H](CCC(N)=O)NC(=O)[C@H](CC(C)C)NC(=O)[C@H](CC(C)C)NC(=O)[C@H](CCCNC(=N)N)NC(=O)[C@H](CCC(N)=O)NC(=O)[C@H](CC(C)C)NC(=O)[C@H](CCCNC(=N)N)NC(=O)[C@H](C)NC(=O)[C@H](CO)NC(=O)[C@H](CC(=O)O)NC(=O)[C@H](CCCNC(=N)N)NC(=O)[C@H](CC(C)C)NC(=O)[C@H](CCCNC(=N)N)NC(=O)[C@H](CO)NC(=O)[C@H](CC(C)C)NC(=O)[C@H](CCC(=O)O)NC(=O)[C@H](CO)NC(=O)[C@@H](NC(=O)[C@H](Cc1ccccc1)NC(=O)[C@@H](NC(=O)CNC(=O)[C@H](CC(=O)O)NC(=O)[C@H](CO)NC(=O)[C@H](Cc1cnc[nH]1)NC(=O)CCc1ccc(O)cc1)[C@@H](C)O)[C@@H](C)O)C(=O)N[C@H](C(N)=O)C(C)C (Desaminotyrosyl-HSDGTFTSELSRLRDSARLQRLLQGLV-NH2)	4.1
